# ChEMBL document CHEMBL1129606, “Synthesis and bioevaluation of delta 7-5-desaturase inhibitors, an enzyme late in the biosynthesis of the fungal sterol ergosterol” (J Med Chem, 1996)
# pIC50: −log10 of the molar value.
# Molecular target: Delta(7)-sterol 5(6)-desaturase
# Assay: Inhibition of 5-Desaturase involved in ergosterol biosynthesis
# Design: species or system Saccharomyces cerevisiae
# In short: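 Microsomal Δ7-sterol 5-desaturase from aerobically grown S. cerevisiae (37 °C, YPD). Cells bead-disrupted in 0.1 M Tris-HCl pH 7.4, 94500g pellet, desalted on Sephadex G-50. Incubated with Tween 20, FeCl3, NADPH and [5α,6α-3H]-7,22(E)-ergostadien-3β-ol with varied inhibitor, all else held constant. Alkali quench, EtOAc extraction, aqueous 3H2O scintillation-counted. IC50 from inverse velocity vs inhibitor concentration; mean of ≥2 experiments.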
row,SMILES,pIC50
1,C[C@]12CC[C@H](O)C[C@]1(CO)CC=C1CCC12 (some centres not stated),3.95
2,C[C@]12CC[C@H](O)C[C@]1(C(N)=O)CC=C1CCC12 (some centres not stated),3.94
3,C[C@]12CC[C@H](O)C[C@]1(C=O)CC=C1CCC12 (some centres not stated),3.94
4,C[C@]12CC[C@H](O)C[C@]1(C(=O)O)CC=C1CCC12 (some centres not stated),3.95
5,C[C@]12CC[C@H](O)C[C@]1(C#N)CC=C1CCC12 (some centres not stated),3.88
6,C[C@]12CC[C@H](O)C[C@]1(O)[C@H](O)C=C1CCC12 (some centres not stated),4.02
7,C[C@]12CC[C@H](O)C[C@]1(O)[C@@H](O)C=C1CCC12 (some centres not stated),3.83
8,C[C@]12CC[C@H](O)C[C@]1(O)CC=C1CCC12 (some centres not stated),3.83
9,C[C@]12CC[C@H](O)C[C@]1(S)CC=C1CCC12 (some centres not stated),4.10
10,C[C@]12CC[C@H](O)C[C@]1(/C=N/O)CC=C1CCC12 (some centres not stated),3.87
11,C[C@]12CC[C@H](O)[C@H]3O[C@]31CC=C1CCC12 (some centres not stated),4.18
12,C[C@]12CC[C@H](O)C[C@@H]1[C@@H](O)C=C1CCC12 (some centres not stated),4.33
